What all share (assay type): functional
A short description of test [1]: Antiviral activity was evaluated in vitro against human Coxsackie virus as toxicity zone in agar-diffusion plaque-inhibition test. The gist of the method: (§1)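 FL cell monolayers were infected with virus (adsorption 60 min at 20 °C) at a dose giving semiconfluent plaques in 24-48 h at 37 °C. Cells were overlaid with 1% agar in Eagle medium with 10% heated calf serum. 0.1 mL of compound, usually a 2-4% solution, went into 6 mm glass cylinders set in the agar. A second overlay held 0.02% neutral red. Plaque-inhibition and cytotoxicity zone diameters (mm) were read using 3-5 cylinders in at least two dishes. Grading: -, ≤5 mm; ±, 6-10; +, 11-20; ++, ≥20.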
(In general: A growth-free zone around the sample is the usual read-out of agar diffusion tests.)

Test [2] is described as follows: Antiviral activity was evaluated in vitro against human ECHO virus as toxicity zone in agar-diffusion plaque-inhibition test. The gist of the method: as §1
For test [3], the species on record is Homo sapiens. As to the kind of experiment: Antiviral activity was evaluated in vitro against human Coxsackie virus as antiviral affect in agar-diffusion plaque-inhibition test (+/- => inhibition, diameter 6-10 mm). The gist of the method: as §1
Test [4] deals with Poliovirus 1. As to the kind of experiment: Antiviral activity was evaluated in vitro against human poliovirus as inhibition zone in agar-diffusion plaque-inhibition test. An outline of the steps:
as §1

Test [5] is described as follows: cells. To be noted: Homo sapiens.
Test [6] is described as follows: cells. The conditions noted are these: Homo sapiens. This is another data set of the same source.
For test [7], the species on record is Homo sapiens. As to the kind of experiment: Antiviral activity was evaluated in vitro against human ECHO virus as antiviral affect in agar-diffusion plaque-inhibition test (+/- =>inhibition, diameter 6-10 mm). An outline of the steps: as §1
For test [8], the system named is Poliovirus 1. The experiment in a line: Antiviral activity was evaluated in vitro against human poliovirus as toxicity zone in agar-diffusion plaque-inhibition test. The gist of the method: as §1
The species entered for test [9] is Homo sapiens. The experiment in a line: Antiviral activity was evaluated in vitro against human Coxsackie virus as antiviral affect in agar-diffusion plaque-inhibition test (- =>inhibition, diameter < = 5 mm). The gist of the method: (§2)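 FL cell monolayers in 90 mm dishes infected with virus dose giving semiconfluent plaques (adsorption 60 min, 20 °C), then 1% agar overlay in Eagle MM with 10% heated calf serum. Compound, 0.1 mL of usually 2-4% ethanol solution, was placed in 6 mm glass cylinders set in the agar. Concentrations were preliminarily checked as well-tolerated by the cells. Incubation was 24-48 h at 37 °C, followed by a second overlay of 1.5% agar with 0.02% neutral red. Read-out was the diameter of the plaque-inhibition zone and the cytotoxicity zone, using 3-5 cylinders per compound in ≥2 dishes. Scoring: - Δϕ ≤5 mm; ± 6-10; + 11-20; ++ ≥20 mm.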

Test [10] can be described thus: Antiviral activity was evaluated in vitro against human ECHO virus as antiviral affect in agar-diffusion plaque-inhibition test (- => inhibition, diameter < = 5 mm). The gist of the method: as §2
Test [11] can be described thus: Antiviral activity was evaluated in vitro against human poliovirus as antiviral affect in agar-diffusion plaque-inhibition test (- => inhibition, diameter < = 5 mm). An outline of the steps: as §1
The species named for test [12] is Homo sapiens. The experiment in a line: Antiviral activity was evaluated in vitro against human Coxsackie virus as antiviral affect in agar-diffusion plaque-inhibition test (- => inhibition, diameter < = 5 mm). An outline of the steps: as §2
Test [13] can be described thus: Antiviral activity was evaluated in vitro against human poliovirus as antiviral affect in agar-diffusion plaque-inhibition test - => inhibition diameter < = 5 mm. An outline of the steps:
as §1

For test [14], the species on record is Homo sapiens. As to the kind of experiment: Antiviral activity was evaluated in vitro against human ECHO virus as antiviral affect in agar-diffusion plaque-inhibition test (+ => inhibition diameter = 11-20 mm). An outline of the steps:
as §1

Test [15] is filed under the species Homo sapiens. The experiment in a line: Antiviral activity was evaluated in vitro against human Coxsackie virus as antiviral affect in agar-diffusion plaque-inhibition test (- => inhibition diameter < = 5 mm). The gist of the method:
as §2

Test [16] is filed under the species Homo sapiens. As to the kind of experiment: Antiviral activity was evaluated in vitro against human ECHO virus as antiviral affect in agar-diffusion plaque-inhibition test (- => inhibition diameter < = 5 mm). The gist of the method:
as §2

For test [17], the species on record is Homo sapiens. The experiment in a line: Antiviral activity was evaluated in vitro against human poliovirus as antiviral affect in agar-diffusion plaque-inhibition test (- => inhibition diameter < = 5 mm). The gist of the method: as §1
For test [18], the species on record is Homo sapiens. The experiment in a line: Antiviral activity was evaluated in vitro against human ECHO virus as antiviral affect in agar-diffusion plaque-inhibition test(- => inhibition, diameter < = 5 mm). An outline of the steps:
as §1

The species entered for test [19] is Homo sapiens. As to the kind of experiment: Antiviral activity was evaluated in vitro against human Coxsackie virus as antiviral affect in agar-diffusion plaque-inhibition test(- => inhibition, diameter < = 5 mm). The gist of the method:
as §1

Test [20] is filed under the species Homo sapiens. As to the kind of experiment: Antiviral activity was evaluated in vitro against human poliovirus as antiviral affect in agar-diffusion plaque-inhibition test (+/- => inhibition, diameter = 6-10 mm). The gist of the method: as §1
Test [21] is described as follows: cells. To be noted: Homo sapiens. The source holds these as a separate data set.
For test [22], the species on record is Homo sapiens. The experiment in a line: Antiviral activity was evaluated in vitro against human poliovirus as antiviral affect in agar-diffusion plaque-inhibition test(- => inhibition, diameter < = 5 mm). The gist of the method: as §1

The inhibition is the share of the control response that was lost under treatment. Read a high inhibition as a response far below the control. Take `Oc1cccc(/N=C(\S)Nc2cccc(O)c2)c1`: the figures for the Toxicity zone (in test [1]; in [2]; in the test with Poliovirus 1 [8]) were 33.3 mm, 29 mm and 11.4 mm, respectively. Moreover, the Antiviral effect entry in the test filed under Homo sapiens [3] and in the test listed under Homo sapiens [7] was “+/-” throughout. Further, in the test on Poliovirus 1 [4], the Inhibition zone came out at 26.7 mm. For the same compound, in “cells [5]”, 100 µM produced 73.5% inhibition. In “cells [6]”, this compound gave an inhibition at 200 µM of 89%.
For the compound `Oc1ccccc1/N=C(/S)Nc1ccccc1`, the Antiviral effect result (in the test listed under Homo sapiens [9]; in test [10]; in [11]) was “Not toxic” throughout.
Consider `Nc1cccc(N/C(S)=N/c2ccccc2)c1`, for which the Toxicity zone was 16.7 mm in test [1], 20 mm in test [2] and 18 mm in the test with Poliovirus 1 [8]. The compound further had an Inhibition zone in the test with Poliovirus 1 [4] of 28.3 mm. This compound also had an inhibition at 200 µM in “cells [6]” of 100%.
On to `O=C(Nc1ccccc1)Nc1ccccc1O`, for which the Antiviral effect entry in [11] is “Not toxic”. The compound further registered an Inhibition zone in the test with Poliovirus 1 [4] of 36.2 mm. In addition, the Toxicity zone in the test on Poliovirus 1 [8] is 32 mm.
As to `O=C(O)c1cccc(N/C(S)=N/c2ccccc2)c1`, the Antiviral effect result (in the test listed under Homo sapiens [12]; in test [10]; in [11]) was “Not toxic” throughout.
With `O=C(O)c1ccccc1/N=C(/S)Nc1ccccc1`, in the test listed under Homo sapiens [12], the Antiviral effect entry was “Not toxic”.
In the case of `Nc1ccc(/N=C(\S)Nc2ccc(N)cc2)cc1`, the Antiviral effect entry in test [13] was “Not toxic”. Besides, the Inhibition zone in the test on Poliovirus 1 [4] worked out at 0 mm. In the test with Poliovirus 1 [8], the Toxicity zone is 0 mm.
Take `Nc1ccc(NC(=O)Nc2ccccc2)cc1`: the Antiviral effect result in [13] was “Not toxic”. The compound further had an Inhibition zone with Poliovirus 1 [4] of 0 mm. Also, the Toxicity zone in the test on Poliovirus 1 [8] was found to be 0 mm.
As to `Nc1ccccc1NC(=O)Nc1ccccc1`, the Antiviral effect result in test [13] is “Not toxic”. This compound registered an Inhibition zone with Poliovirus 1 [4] of 0 mm. In addition, in the test with Poliovirus 1 [8], the Toxicity zone turned out to be 0 mm.
For the compound `Nc1ccccc1/N=C(\S)Nc1ccccc1N`, the Toxicity zone in test [1] was determined as 34 mm; in [2], 43.5 mm; with Poliovirus 1 [8] it was 39.4 mm. The Antiviral effect result in the test listed under Homo sapiens [3] is “+/-”; in the test filed under Homo sapiens [14], “Not toxic”. Further, the Inhibition zone in the test with Poliovirus 1 [4] stood at 53.7 mm.
Regarding `Nc1ccc(N/C(S)=N/c2ccccc2)cc1`, the Antiviral effect result in the test listed under Homo sapiens [15], in the test listed under Homo sapiens [16] and in the test filed under Homo sapiens [17] was “Not toxic” each time. In addition, the Inhibition zone in the test with Poliovirus 1 [4] was determined as 0 mm. The compound also registered a Toxicity zone in the test on Poliovirus 1 [8] of 0 mm.
For `Nc1ccccc1/N=C(/S)Nc1ccccc1`, the values for the Toxicity zone (in [1]; in test [2]; in the test on Poliovirus 1 [8]) were 41 mm, 37 mm and 9 mm, respectively. For the same compound, the Antiviral effect entry in the test listed under Homo sapiens [18] and in the test filed under Homo sapiens [19] was “Not toxic” throughout. Further, the Inhibition zone in the test on Poliovirus 1 [4] came out at 28 mm. The compound further registered an inhibition at 200 µM in the test “cells [6]” of 98.7%.
Consider `Oc1ccc(N/C(S)=N/c2ccccc2)cc1`, for which the Antiviral effect result in test [10] was “Not toxic”; in the test filed under Homo sapiens [20], “+/-”.
With `O=C(Nc1ccccc1)Nc1ccc(O)cc1`, the Antiviral effect entry in test [13] is “Not toxic”. In addition, the Inhibition zone in the test with Poliovirus 1 [4] was found to be 0 mm. The Toxicity zone with Poliovirus 1 [8] stood at 0 mm.
In the case of `Oc1cccc(N/C(S)=N/c2ccccc2)c1`, the Inhibition zone in the test with Poliovirus 1 [4] was 33 mm. In addition, the inhibition at 100 µM in the test “cells [21]” came out at 99.4%. The same compound came in with an inhibition at 200 µM in the test “cells [6]” of 99.9%. The compound also yielded a Toxicity zone in the test with Poliovirus 1 [8] of 15.8 mm.
As for `O=C(O)c1ccc(N/C(S)=N/c2ccccc2)cc1`, the Antiviral effect result (in the test listed under Homo sapiens [12]; in test [10]; in test [11]) was “Not toxic” each time.
For `CC(=O)Nc1cccc(O)c1` [METACETAMOL], the Antiviral effect entry in [11] is “Not toxic”. Besides, the Inhibition zone in the test with Poliovirus 1 [4] stood at 0 mm. For the same compound, the Toxicity zone with Poliovirus 1 [8] was found to be 0 mm.
On to `Oc1ccc(/N=C(\S)Nc2ccc(O)cc2)cc1`, for which, in the test listed under Homo sapiens [22], the Antiviral effect entry was “Not toxic”. In the test with Poliovirus 1 [4], the Inhibition zone came to 0 mm. For the same compound, in the test with Poliovirus 1 [8], the Toxicity zone was 0 mm.
In the case of `O=C(O)c1ccc(N/C(S)=N/c2ccccc2)cc1O`, the Inhibition zone in the test with Poliovirus 1 [4] came to 36.1 mm. The compound also yielded an inhibition at 200 µM in “cells [6]” of 99.9%. The compound also returned a Toxicity zone in the test with Poliovirus 1 [8] of 17.9 mm.
For the compound `O=C(Nc1ccccc1)Nc1cccc(O)c1`, the values for the Toxicity zone (in [1]; in test [2]; in the test with Poliovirus 1 [8]) were 6.5 mm, 6.5 mm and 7.3 mm, respectively. For the same compound, the Antiviral effect result in the test filed under Homo sapiens [18], in the test filed under Homo sapiens [20] and in the test filed under Homo sapiens [19] was “Not toxic” in each case. The compound also came in with an Inhibition zone with Poliovirus 1 [4] of 13.3 mm. 100 µM produced 66.3% inhibition in the test “cells [5]”. Moreover, in the test “cells [6]”, the inhibition at 200 µM was 96.3%.
Consider `Nc1cccc(O)c1` [3-AMINOPHENOL], for which the Antiviral effect result in test [13] was “Not toxic”. In the test on Poliovirus 1 [4], this compound gave an Inhibition zone of 0 mm. In the test with Poliovirus 1 [8], this compound yielded a Toxicity zone of 0 mm.
As to `NC(N)=S` [THIOUREA], the Antiviral effect result in test [13] is “Not toxic”. The same compound showed an Inhibition zone in the test on Poliovirus 1 [4] of 26 mm. Also, in the test on Poliovirus 1 [8], the Toxicity zone stood at 22 mm.
For `Nc1cccc(NC(=O)Nc2ccccc2)c1` the same measures were “Not toxic”, 0 mm and 0 mm.

The values above are taken from ChEMBL document CHEMBL1121582, “Structure-activity relationship of diphenylthiourea antivirals” (1980).
